Results: PMC3660010 (Diabetologia, 2012)
“Also recorded” adds a separate entry of the source. Ends that are not written are not given here.

Key:
[1] = tested on: hIAPP fibrils; assay: Transmission electron microscopy of hIAPP fibrils; type: biochemical, human; details: 37°C, 20 h; for hIAPP fibrils by TEM in the presence of protein: hIAPP 25 μmol/l with 0.5 μmol/l protein
[2] = tested on: INS 832/13 insulinoma cells; assay: MTT assay, synthetic hIAPP-induced cytotoxicity; type: cell-based, rat; details: 48 h; for viable cells relative to vehicle control cells (MTT), peptide alone: 20 μmol/l synthetic peptide, INS 832/13, mean ± SEM
How it was run: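 INS 832/13 cells were exposed to 20 μmol/l synthetic hIAPP plus 4, 40 or 400 nmol/l recombinant NEP or NEPx for 48 h, with vehicle (0.8% DMSO in media), 20 μmol/l rIAPP and 400 nmol/l transferrin controls. MTT added 1:10 from 5 mg/ml stock, 4 h at 37°C, HCl/isopropanol, A570. Viability as % of vehicle; mean ± SEM, n = 3 to 9, one-way ANOVA with Dunnett's test.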

[3] = tested on: INS 832/13 insulinoma cells; assay: MTT assay, hIAPP overexpression-induced cytotoxicity; type: cell-based, rat; details: 48 h; for effect on hIAPP overexpression-induced cytotoxicity (MTT), 400 nmol/l protein: adenovirus prepro-hIAPP-GFP MOI 100, 400 nmol/l protein in media
How it was run: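 INS 832/13 rat insulinoma cells (RPMI 1640, 11.1 mmol/l glucose, 10% FBS, 37°C, 5% CO2) transduced with adenovirus encoding prepro-hIAPP-GFP at MOI 100; GFP and prepro-rIAPP-GFP viruses as controls. Recombinant NEP or NEPx (4, 40, 400 nmol/l) or transferrin (400 nmol/l) added to media. After 48 h, MTT 4 h at 37°C, acidic isopropanol, A570; viability as % of vehicle control.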

[4] = tested on: INS 832/13 insulinoma cells; assay: Cleaved caspase-3 Western blot, synthetic hIAPP-induced apoptosis; type: cell-based, rat; details: 20 μmol/l synthetic peptide, 24 h
[5] = target: NEPx (Homo sapiens, UniProt P08473, E585V); assay: Cleavage of hIAPP by catalytically compromised NEPx, reverse phase HPLC; type: biochemical; details: 20 μmol/l hIAPP, 400 nmol/l NEPx, 37°C, 1 h
How it was run: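 Enzyme: recombinant human NEP ectodomain E585V mutant, expressed in CHO-S cells as a His-tagged growth hormone fusion. Purified by nickel affinity, PreScission removal of growth hormone, and MonoQ anion exchange. 20 μmol/l hIAPP incubated with the enzyme in 20 mmol/l MES, pH 6.5, at 37°C. Stopped with TFA to 0.5%. Reverse-phase HPLC on a C4 column.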

[6] = tested on: neprilysin (NEP); assay: 400 nmol/l recombinant NEP in 20 mmol/l MES buffer, pH 6.5; details: human, 37°C, up to 60 min
[7] = tested on: NEP; details: cited from earlier work
[8] = target: T1, NEP (Homo sapiens, UniProt P08473); assay: Fluorogenic assay of NEP activity, inhibition by phosphoramidon; type: biochemical
[9] = target: T1, NEP; assay: Cleavage of peptide by neprilysin, reverse phase HPLC and mass spectrometry; type: biochemical; details: 37°C
How it was run: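 Purified His-tagged recombinant human NEP (CHO-S-expressed, nickel-affinity and anion-exchange purified), 400 nmol/l, incubated with 20 μmol/l hIAPP (from 2.5 mmol/l DMSO stock) in 20 mmol/l MES, pH 6.5, 37°C for 60 min, with or without phosphoramidon; catalytically compromised E585V mutant run in parallel. Stopped with TFA to 0.5%, reverse-phase HPLC on C4 column; products collected manually for mass spectral identification.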

[10] = target: NEP^E585V mutant (NEPx) (Homo sapiens, UniProt P08473, E585V); assay: Fluorogenic assay of NEPx activity, inhibition by phosphoramidon; type: biochemical; details: GAAF-4-MNA as substrate
[11] = Fluorogenic assay of NEP activity with GAAF-4-MNA as substrate; type: biochemical; details: 100 μmol/l GAAF-4-MNA, 20 mmol/l MES pH 6.5, 37°C
[12] = 20 μmol/l synthetic hIAPP, mean ± SEM, n = 3 to 9

With “TF: transferrin used as protein control [reference compound]” the “hIAPP fibrils by TEM in the presence of protein” value (from here on “hIAPP fibrils … of protein”) [1] was “fibrils were observed”, the “viable cells (MTT) with hIAPP in the presence of 400 nmol/l protein” value (“viable cells (MTT) … of 400 nmol/l protein” for short) [2, 12] was “did not protect” and the “effect on hIAPP overexpression-induced cytotoxicity (MTT), 400 nmol/l protein” value [3] was “had no effect”.

In the case of `CC[C@H](C)[C@H](NC(=O)[C@H](C)NC(=O)CNC(=O)[C@H](Cc1ccccc1)NC(=O)[C@H](CC(N)=O)NC(=O)[C@H](CC(N)=O)NC(=O)[C@H](CO)NC(=O)[C@H](CO)NC(=O)[C@H](Cc1c[nH]cn1)NC(=O)[C@@H](NC(=O)[C@H](CC(C)C)NC(=O)[C@H](Cc1ccccc1)NC(=O)[C@H](CC(N)=O)NC(=O)[C@H](C)NC(=O)[C@H](CC(C)C)NC(=O)[C@H](CCCNC(=N)N)NC(=O)[C@H](CCC(N)=O)NC(=O)[C@@H](NC(=O)[C@H](C)NC(=O)[C@@H]1CSSC[C@H](NC(=O)[C@@H](N)CCCCN)C(=O)N[C@@H](CC(N)=O)C(=O)N[C@@H]([C@@H](C)O)C(=O)N[C@@H](C)C(=O)N[C@@H]([C@@H](C)O)C(=O)N1)[C@@H](C)O)C(C)C)C(=O)N[C@@H](CC(C)C)C(=O)N[C@@H](CO)C(=O)N[C@@H](CO)C(=O)N[C@H](C(=O)N[C@@H](CC(N)=O)C(=O)N[C@H](C(=O)NCC(=O)N[C@@H](CO)C(=O)N[C@@H](CC(N)=O)C(=O)N[C@H](C(=O)N[C@@H](Cc1ccc(O)cc1)C(N)=O)[C@@H](C)O)C(C)C)[C@@H](C)O` [hIAPP, IAPP (1–37, disulfide bridge 2–7, amide), reference compound], the “hIAPP fibrils by TEM, untreated hIAPP (CTRL)” value ([1]; hIAPP 25 μmol/l with buffer) is reported as “fibrils were observed”, the “induction of apoptosis (increase in cleaved caspase-3), peptide alone” value [4] is reported as “induced apoptosis” and the “viable cells relative to vehicle control cells (MTT), peptide alone” value ([2]; n = 3 to 9) is reported as 15.6 ± 3.5%. For the same molecule, the “cleavage of hIAPP by NEPx” value [5] was “no cleavage”.

For “IAPP (1–37, disulfide bridge 2–7, amide)”, the cleaved bond [6] is given as “Arg11-Leu12, major; also recorded: Leu12-Ala13, major” and the not cleaved [7] is given as “concluded that NEP did not cleave hIAPP”.

In the case of “rIAPP: synthetic rodent islet amyloid polypeptide, non-aggregating control [reference compound]”, the “induction of apoptosis (increase in cleaved caspase-3), peptide alone” value [4] is reported as “but not rIAPP, induced apoptosis” and the “viable cells relative to vehicle control cells (MTT), peptide alone” value ([2]; n = 3 to 9) is reported as “did not cause significant cytotoxicity”.

With `CC(C)C[C@H](NP(=O)(O)O[C@@H]1O[C@@H](C)[C@H](O)[C@@H](O)[C@H]1O)C(=O)N[C@@H](Cc1c[nH]c2ccccc12)C(=O)O` [phosphoramidon] the “activity of NEP in the presence of phosphoramidon” value ([8]; GAAF-4-MNA as substrate) was “undetectable levels”, the inhibition at 50 µM ([8]; read-out: inhibition of NEP activity) was over 99% and the “effect of NEP inhibitor on hIAPP cleavage by NEP” value ([9]; 20 μmol/l hIAPP, 400 nmol/l NEP, 60 min, HPLC) was “blocked”. The “activity of NEPx in the presence of phosphoramidon” value [10] was “undetectable levels”.

For ILSSTNVGSNTY-NH2, the “further cleavage of the product by NEP” value ([9]; product of hIAPP (20 μmol/l) with 400 nmol/l NEP, initially increased with time, then decreased (HPLC)) was “appeared to be further cleaved”.

B1: NEPx: catalytically compromised NEP^E585V mutant ectodomain, about 80% pure (protein, UniProt P08473 52-750, looked up, variant E585V)
extracellular domain: YDDGICKSSDCIKSAARLIQNMDATTEPCTDFFKYACGGWLKRNVIPETSSRYGNFDILRDELEVVLKDVLQEPKTEDIVAVQKAKALYRSCINESAIDSRGGEPLLKLLPDIYGWPVATENWEQKYGASWTAEKAIAQLNSKYGKKVLINLFVGTDDKNSVNHVIHIDQPRLGLPSRDYYECTGIYKEACTAYVDFMISVARLIRQEERLPIDENQLALEMNKVMELEKEIANATAKPEDRNDPMLLYNKMTLAQIQNNFSLEINGKPFSWLNFTNEIMSTVNISITNEEDVVVYAPEYLTKLKPILTKYSARDLQNLMSWRFIMDLVSSLSRTYKESRNAFRKALYGTTSETATWRRCANYVNGNMENAVGRLYVEAAFAGESKHVVEDLIAQIREVFIQTLDDLTWMDAETKKRAEEKALAIKERIGYPDDIVSNDNKLNNEYLELNYKEDEYFENIIQNLKFSQSKQLKKLREKVDKDEWISGAAVVNAFYSSGRNQIVFPAGILQPPFFSAQQSNSLNYGGIGMVIGHVITHGFDDNGRNFNKDGDLVDWWTQQSASNFKEQSQCMVYQYGNFSWDLAGGQHLNGINTLGENIADNGGLGQAYRAYQNYIKKNGEEKLLPGLDLNHKQLFFLNFAQVWCGTYRPEYAVNSIKTDVHSPGNFRIIGTLQNSAEFSEAFHCRKNSYMNPEKKCRVW
modifications: extracellular domain
For B1, the “hIAPP fibrils … of protein” value [1] was “fibrils were observed”, the “NEP activity abolished by the E585V mutation” value [11] was “greater than 98%” and the “activity relative to wild-type NEP activity” value ([11]; fluorescence ex 340/em 425 nm) was ~ 1.7%. For the same molecule, the “viable cells (MTT) … of 400 nmol/l protein” value [2, 12] was 58.4 ± 9.3% and the “effect on hIAPP overexpression-induced cytotoxicity (MTT), NEPx” value ([3]; adenovirus prepro-hIAPP-GFP MOI 100, 4, 40 or 400 nmol/l NEPx) was “had no effect”.

B2: NEP: recombinant ectodomain of human neprilysin expressed in CHO-S cells (protein, UniProt P08473 52-750, looked up)
extracellular domain: YDDGICKSSDCIKSAARLIQNMDATTEPCTDFFKYACGGWLKRNVIPETSSRYGNFDILRDELEVVLKDVLQEPKTEDIVAVQKAKALYRSCINESAIDSRGGEPLLKLLPDIYGWPVATENWEQKYGASWTAEKAIAQLNSKYGKKVLINLFVGTDDKNSVNHVIHIDQPRLGLPSRDYYECTGIYKEACTAYVDFMISVARLIRQEERLPIDENQLALEMNKVMELEKEIANATAKPEDRNDPMLLYNKMTLAQIQNNFSLEINGKPFSWLNFTNEIMSTVNISITNEEDVVVYAPEYLTKLKPILTKYSARDLQNLMSWRFIMDLVSSLSRTYKESRNAFRKALYGTTSETATWRRCANYVNGNMENAVGRLYVEAAFAGESKHVVEDLIAQIREVFIQTLDDLTWMDAETKKRAEEKALAIKERIGYPDDIVSNDNKLNNEYLELNYKEDEYFENIIQNLKFSQSKQLKKLREKVDKDEWISGAAVVNAFYSSGRNQIVFPAGILQPPFFSAQQSNSLNYGGIGMVIGHEITHGFDDNGRNFNKDGDLVDWWTQQSASNFKEQSQCMVYQYGNFSWDLAGGQHLNGINTLGENIADNGGLGQAYRAYQNYIKKNGEEKLLPGLDLNHKQLFFLNFAQVWCGTYRPEYAVNSIKTDVHSPGNFRIIGTLQNSAEFSEAFHCRKNSYMNPEKKCRVW
modifications: extracellular domain
In the case of B2, the “hIAPP fibrils … of protein” value [1] is reported as “fibrils were not seen”, the “viable cells (MTT) with hIAPP in the presence of 4 nmol/l protein” value ([2]; 20 μmol/l synthetic hIAPP, 4 nmol/l protein, not statistically significant) is reported as 39.4 ± 15.3% and the “viable cells (MTT) with hIAPP in the presence of 40 nmol/l protein” value ([2]; 20 μmol/l synthetic hIAPP, 40 nmol/l protein, mean ± SEM, n = 3 to 9) is reported as 92.9 ± 9.5%. For the same molecule, the “viable cells (MTT) … of 400 nmol/l protein” value [2, 12] was 84.5 ± 7.3%, the “effect on hIAPP overexpression-induced cytotoxicity (MTT), 400 nmol/l protein” value [3] was “reduced this hIAPP induced cytotoxicity” and the “effect on hIAPP overexpression-induced cytotoxicity (MTT), lower concentrations of NEP” value ([3]; adenovirus prepro-hIAPP-GFP MOI 100, 4 or 40 nmol/l) was “had no effect”.
